For series [1] the following is noted: cited from earlier work.
In series [2] the target is T1, human D2 receptor (short isoform, D2S) (Homo sapiens, UniProt P14416). Description: cell-based. Format: binding.
Series [3] has as its target T1, human D2 receptor (short isoform, D2S). It is filed as binding.
For series [4] the target is unchanged. Format: binding. The source holds these as a separate data set.
Another series deals with GRK2. Description: Western blot of tetracycline-induced GRK2 expression in triple-transfected cells. Format: cell-based, bovine. Conditions: tetracycline 1 μg/ml 24 h; triple-transfected cells vs untreated cells; n=3. The procedure, abridged:
(§1)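 T-REx-293 cells stably triple-transfected with D2S receptor, tetracycline-inducible GRK2 and arrestin3; tetracycline 1 μg/ml (final) or vehicle 24 h at 36 °C. Lysed in 1% dodecyl maltopyranoside/PBS with protease inhibitors and N-ethylmaleimide; 20 μg protein run on 7.5% SDS-PAGE, PVDF. Rabbit polyclonal primaries 1 h RT (anti-GRK2 1:1000; anti-arrestin3 1:500), HRP anti-rabbit 1:15,000; ECL-Plus imaging and quantitation; % increase versus untreated cells.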

In a further series the test system is arrestin3. It is filed as cell-based, rat. The settings on record: tetracycline 1 μg/ml 24 h; triple-transfected cells vs untreated cells; n=2. In outline:
as §1

Setting [5] is: internalized (Q+/MTSET+) vs surface (Q-/MTSET-).
Where [6] appears, read: read-out: Internalized D2 receptor (Q+/MTSET+) KI(i).
[7] abbreviates: read-out: Surface D2 receptor (Q-/MTSET-) KI(s).

Structures are written as SMILES. “And” between values parts separate entries of the source, which are not always exact repeats. Identical values can stand only once. Like-named read-outs stand apart in the source and are kept apart here.

T1 sequence (P14416 1-414 isoform P14416-2): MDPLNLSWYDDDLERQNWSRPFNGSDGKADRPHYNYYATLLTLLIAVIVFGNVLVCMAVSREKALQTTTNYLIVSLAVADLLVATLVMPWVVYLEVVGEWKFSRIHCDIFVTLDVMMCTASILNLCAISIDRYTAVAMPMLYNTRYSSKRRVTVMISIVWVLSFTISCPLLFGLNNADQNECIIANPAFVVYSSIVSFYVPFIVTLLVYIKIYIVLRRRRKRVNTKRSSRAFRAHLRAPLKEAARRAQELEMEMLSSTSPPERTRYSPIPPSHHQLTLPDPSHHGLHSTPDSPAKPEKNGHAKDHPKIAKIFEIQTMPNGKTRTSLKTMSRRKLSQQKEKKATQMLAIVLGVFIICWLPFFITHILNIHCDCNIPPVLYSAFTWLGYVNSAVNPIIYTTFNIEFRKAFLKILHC

As to `CCCN1CCOC2c3cc(O)ccc3CCC21` (single isomer, unassigned; (+)) [PHNO, (+)-4-propyl-3,4,4a,5,6,10b-hexahydro-2H-naphtho[1,2-b][1,4]oxazin-9-ol], the “Lipophilicity (Log P)” value in series [1] (ref Wilson et al, 2005) is 2.1 ^d†.
As to `CC[11CH2]N1CCc2cccc3c2C1Cc1ccc(O)c(O)c1-3` (single isomer, unassigned; (-)) [NPA, (-)-N-[11C]propyl-norapomorphine], the “Lipophilicity (Log P)” value in series [1] (ref Wilson et al, 2005) is recorded as 2.5 ^d†.
For the compound `CCN1CCC[C@H]1CNC(=O)c1cc(I)cc(OC)c1OC` [Epidepride], in series [2], the “Affinity shift Ki(i)/Ki(s)” value worked out at 2.4. Moreover, the “Lipophilicity (Log kw)” value in series [1] (ref Kessler et al, 1991) is 2.1 ^c‡.
`CCN1CCC[C@H]1CNC(=O)c1cc(Br)cc(OC)c1OC` [FLB 457]: in series [2] (setting [5]), the “Affinity shift Ki(i)/Ki(s)” value stood at 3.0. Also, the Ki in series [2] (setting [6]) was found to be 0.09 ± 0.02 nM; in series [2] (setting [7]), 0.03 ± 0.01 nM. Further, the “Lipophilicity (Log kw)” value in series [1] (ref Loc'h et al, 1996) is 1.9 ^b‡.
`C=CCN1CCC[C@H]1CNC(=O)c1cc(CCCF)cc(OC)c1OC` [Fallypride]: the Ki was found to be 0.92 ± 0.31 nM in series [2] (Internalized D2 receptor (Q+/MTSET+) KI(i)) and 0.32 ± 0.06 nM in series [2] (Surface D2 receptor (Q-/MTSET-) KI(s)). In series [2] (setting [5]), the “Affinity shift Ki(i)/Ki(s)” value is 2.9. The “Lipophilicity (Log P)” value in series [1] (ref Laruelle, 2000) is listed as 2.4 ^a†.
For `CCN1CCC[C@H]1CNC(=O)c1c(OC)ccc(I)c1O` [IBZM], the Ki in series [2] (setting [6]) is 0.23 ± 0.11 nM; in series [2] (setting [7]), 0.19 ± 0.05 nM.
As to `CCN1CCC[C@H]1CNC(=O)c1c(OC)ccc([123I])c1O` [IBZM], the “Affinity shift Ki(i)/Ki(s)” value in series [2] (setting [5]) amounted to 1.2. Moreover, the “Lipophilicity (Log P)” value in series [1] (ref Laruelle, 2000) is given as 2.8 ^a†.
Regarding `C[N+](C)(C)CCSS(C)(=O)=O.[Br-]` [MTSET, [2-(trimethylammonium)ethyl] methanethiosulfonate bromide], the “[3H]NMSP binding remaining, % of the total binding” value in series [3] is on record as 10%.
Consider `CN1CN(c2ccccc2)C2(CCN(CCCC(=O)c3ccc(F)cc3)CC2)C1=O` [NMSP, N-methylspiperone], for which the “Lipophilicity (Log P)” value in series [1] (ref Laruelle, 2000) was 3.3 ^a†.
`CCN1CCC[C@H]1CNC(=O)c1c(O)c(Cl)cc(Cl)c1OC` [Raclopride]: the “increase in the Ki at internalized receptors (decrease in affinity)” value in series [2] is listed as “about 2 fold”.
Take `CCN1CCCC1CNC(=O)c1cc(S(N)(=O)=O)ccc1OC` (stereo not drawn) [Sulpiride]: in series [2], the “fraction of D2 receptors on the surface” value turned out to be 80.9%; the “fraction of D2 receptors on the surface (high affinity)” value was 85.8% and 43.1%. Moreover, the “fraction of D2 receptors with high affinity” value in series [4] is 90% and 55% and 89.9%.
With `CN(C)[C@@H]1C(O)=C(C(N)=O)C(=O)[C@@]2(O)C(O)=C3C(=O)c4c(O)cccc4[C@@](C)(O)[C@H]3C[C@@H]12` [Tetracycline], the “increase in GRK2 expression” value with GRK2 worked out at 190 ± 24%. Besides, the “increase in arrestin3 expression” value in the series on arrestin3 came out at 538 ± 75%.

Source of the values: PMC2813939 (Neuropsychopharmacology : official publication of the …, 2009).
